The values below come from publication PMC3387347 (Investigational new drugs, 2012).

What is called clearance is the volume of plasma or blood freed of the substance per unit of time. Lower therefore signals inefficient removal.

Series [1] is described as follows: In vivo cassette dosing pharmacokinetic study in normal mice. More on the design: species or system mouse. Particulars: for AUCb: normal brain; for Kp / clearance / Vd: male, ICR, mouse, 5 mg/kg, normal mice; for Kp: brain, intravenous, Pb (brain partition coefficient, AUCb/AUCp); for clearance / Vd: plasma, iv; for clearance: CL (total systemic clearance); for Vd: Vd (apparent volume of distribution). The essentials:
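Adult male ICR mice each received a compound mixture in NMP:PEG300:water (1:4:5 by volume) as an IV bolus into a lateral tail vein. The dose was about 5 mg/kg per compound, with one compound at 1.67 mg/kg. Plasma and brain were collected at various times, stored at −80°C and quantified by LC/MS/MS. AUCb was derived by noncompartmental analysis.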

The conditions of series [2]: mice; cited from earlier work.
A further series has as its system Pgp. Particulars: cited from earlier work.
Where [3] appears, read: cassette B, IV approximately 5 mg/kg.
Where [4] appears, read: cassette C, IV approximately 5 mg/kg.

Each structure is given as a SMILES string.

The compound `COc1cc2ncnc(Nc3ccc(F)c(Cl)c3)c2cc1OCCCN1CCOCC1` [Gefitinib] gave an AUCb in series [1] (cassette A, IV approximately 5 mg/kg (ON271320 1.67 mg/kg)) of 1968.6 ng·h/g. Besides, in series [1] (setting [3]), the AUCb worked out at 2685.2 ng·h/g, the Kp amounted to 2.5, the clearance is 71.7 mL/min/kg and the Vd amounted to 9.9 L/kg. For the same compound, in series [1] (setting [4]), the AUCb came to 3491.2 ng·h/g, the Kp is 1.9, the clearance is 43.3 mL/min/kg and the Vd turned out to be 8.9 L/kg. Besides, the “bound to plasma proteins” value in series [2] was 95%. For the same compound, the “concentration reported to inhibit Pgp” value in the series on Pgp was 100 µM.
